Legend:
[1] = tested on: MCT4 (SLC16A3) mRNA; test: MCT4 gene expression by ddPCR in Caco-2 cells; format: cell-based, human; details: vs control; for increase of MCT4 mRNA: 1 mM 14 days (mix 0.25 mM each), n=4
Outline: (§1)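 Caco-2 cells were seeded on transwells at 6×104 cm−2 and grown 21–23 days. From day 7 the apical medium was FBS-free with 1 mM Na-acetate, -propionate, -butyrate, -lactate or an equimolar mix (0.25 mM each); basal medium had 20% FBS; 0.1% DMSO served as control. RNA (1 µg) was reverse-transcribed. Duplex TaqMan ddPCR used 0.65 ng cDNA per reaction, with target FAM and TBP VIC. Copies/ng cDNA were derived by Poisson analysis. Four biological replicates from two seedings, each with three technical replicates; t test.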

[2] = tested on: ABCG2 protein; test: ABCG2 protein abundance by ProteinSimple WES in Caco-2 cells; format: cell-based, human; details: vs control; for decrease of ABCG2 protein levels: 1 mM 14 days
Outline: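 Transwell Caco-2 monolayers received 1 mM apical SCFA/lactate or mix (0.25 mM each) from day 7 and were lysed at 21–23 days in Bicine-CHAPS with inhibitors, then BCA-quantified. For capillary WES, 1.5 mg/ml lysate was used with 95°C denaturation for 5 min. α-Tubulin loading control came from the same sample in separate capillaries. Peak areas were quantified. Mean of 3–6 biological replicates ±S.E.M.; t test.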

[3] = tested on: MCT4 protein; test: MCT4 protein abundance by ProteinSimple WES in Caco-2 cells; format: cell-based, human; details: 1 mM 14 days (mix 0.25 mM each), vs control
[4] = tested on: Caco-2 cells; test: SA transport across differentiated Caco-2 monolayers; format: in vitro ADME, human; details: 1 mM 14 days, vs untreated cells; for increase of SA in the basolateral compartment: n=6, P=.003
Outline: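 Pretreated Caco-2 transwell monolayers (1 mM apical SCFA/lactate or mix from day 7, used at 21–23 days) were equilibrated in HBSS (pH 7.4) for 30 min at 37°C; monolayers under 930 Ω cm2 TEER were excluded. Apical 1 mM MCT substrate was incubated for 30 min. Both compartments were analysed by HPLC-UV at 303 nm, with DMCA internal standard at 326 nm. Six biological replicates in duplicate; t test, P<.01.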

[5] = tested on: MCT1 (SLC16A1) mRNA; test: MCT1 gene expression by ddPCR in Caco-2 cells; format: cell-based, human; details: 1 mM 14 days, vs control
Outline: as §1

[6] = tested on: Caco-2 cells; test: FA transport and metabolism across differentiated Caco-2 monolayers; format: in vitro ADME, human; details: 1 mM 14 days; for effect on transepithelial transport of FA (apical to basolateral): vs untreated (abstract, discussion); for effect on FA-sul in apical compartment / increase of FA-glu in basal compartment: n=6, P<.01
Outline: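 Caco-2 monolayers were pretreated apically with 1 mM SCFA/lactate or mix from day 7 and used at 21–23 days after 30 min HBSS (pH 7.4) equilibration at 37°C; monolayers with TEER <930 Ω cm2 were discarded. Apical 500 µM test compound was applied for 1 h. Apical and basal samples were stabilised with ascorbic acid and spiked with acetic acid (10 mM final) and DMCA internal standard (10 µM final). LC-MS/MS MRM quantified parent and conjugates. Six biological replicates in duplicate; t test.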

[7] = tested on: Caco-2 cells; test: Transepithelial Electrical Resistance; format: cell-based, human; details: 1 mM apical pretreatment 14 days, n=36; for average TEER value after pretreatment: untreated 1149±23
Outline: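 Caco-2 cells were seeded on transwells at 6×104 cm−2 and exposed apically from day 7 to 1 mM Na-acetate, -propionate, -butyrate, -lactate or mix in FBS-free medium (basal 20% FBS; 0.1% DMSO control). At 21–23 days, after HBSS washes and 30 min equilibration at 37°C, 10% CO2, TEER was measured with a voltohmmeter; t test.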

[8] = tested on: ABCG2 mRNA; test: ABCG2 gene expression by ddPCR in Caco-2 cells; format: cell-based, human; details: vs control; for effect on ABCG2 mRNA: 1 mM 14 days; for decrease of ABCG2 mRNA: 1 mM 14 days (mix 0.25 mM each)
Outline: as §1

[9] = tested on: MCT1 protein; test: MCT1 protein abundance by ProteinSimple WES in Caco-2 cells; format: cell-based, human; details: 1 mM 14 days, vs control
[10] = tested on: Caco-2 cells; test: HT transport and phase II metabolism across differentiated Caco-2 monolayers; format: in vitro ADME, human; details: for decrease of HT-3′-glu 2 formation: acetate: in both compartments; for effect on efflux of HT-7-glu to both compartments: chronic treatment 1 mM 14 days (discussion)
Outline: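 Caco-2 monolayers on transwells were pretreated apically with 1 mM SCFA/lactate or mix from day 7 to day 21–23. Cells were equilibrated in HBSS (1.8 mM CaCl2, pH 7.4) for 30 min at 37°C, and monolayers below 930 Ω cm2 TEER were discarded. Apical 20 µM test compound was applied for 1 h. Both compartments were sampled with 100 µM ascorbic acid and analysed by LC-MS/MS MRM (daidzein internal standard, matrix-matched calibration). n=6 in duplicate; t test.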

[11] = tested on: UGT1A protein; test: UGT1A protein abundance by ProteinSimple WES in Caco-2 cells; format: cell-based, human; details: 1 mM 14 days; for effect on UGT1A protein: vs control (discussion); for decrease of UGT1A protein levels: vs control
[12] = 1 mM 14 days, vs untreated, n=6, P<.01
[13] = untreated cells, 20 μM HT apical, 1 h, HT-7-sul as HT-3′-sul equivalents

SMILES	effect on MCT4 protein levels [3]	increase of SA in the basolateral compartment [4] [%]	decrease of MCT1 mRNA [5]	effect on transepithelial transport of FA (apical to basolateral) [6]	effect on FA-sul in apical compartment ([6]; vs untreated)	increase of FA-glu in basal compartment ([6]; vs untreated)	average TEER value after pretreatment [7]	effect on ABCG2 mRNA [8]	effect on HT-3′-sul efflux to the apical direction ([10]; 1 mM 14 days, vs untreated)	increase of HT-7-glu in basal compartment [10, 12] [%]	decrease of HT-3′-glu 2 formation [10, 12]	effect on efflux of HT-7-glu to both compartments [10]	effect on UGT1A protein [11]	increase of MCT4 mRNA [1]	decrease of ABCG2 protein levels [2]	effect on FA-sul in basolateral compartment ([6]; vs untreated)	decrease of ABCG2 mRNA [8]	effect on SA transport [4]	decrease of UGT1A protein levels [11]	further results
CCCC(=O)O [butyrate, Na-butyrate]	not affected	32	~ 30%	strongly enhanced	lower	~ 40%	1066±31 Ω cm^2	decreased	lower	23	30–40%	increased	did not affect							effect on MCT4 mRNA ([1]; 1 mM 14 days): not affected; effect on ABCG2 protein levels ([2]; 1 mM 14 days (mix 0.25 mM each)): not reflected in protein changes; decrease of average TEER values ([7]; vs untreated cells): 7%; increase of MCT1 protein ([9]; n=3, P=.01): ~ 40%
CCC(=O)[O-].[Na+] [propionate, Na-propionate]	without significant effects	21		strongly enhanced		83%				42		increased	did not affect	~ 29%	~ 40%	favored over efflux to the apical compartment	~ 18%			effect on MCT1 gene expression [5]: unchanged; increase of FA-glu in apical compartment ([6]; vs untreated): 72%; higher concentration of DHFA in apical compartment ([6]; vs untreated, n=6, P<.001): 4.1 fold; higher concentration of DHFA in basal compartment ([6]; vs untreated, n=6, P<.001): 3.4 fold; effect on MCT1 protein levels [9]: without significant effects; effect on HT-3′-sul basolateral transport ([10]; 1 mM 14 days, vs untreated): stimulated; effect on HT-7-sul basolateral transport ([10]; 1 mM 14 days, vs untreated): stimulated; increase of HT-3′-glu 1 in basolateral side [10, 12]: 34%
CC(O)C(=O)[O-].[Na+] (stereo not shown) [lactate, Na-lactate]			20–30%		substantially decreased		1232±25 Ω cm^2		lower						~ 50%	substantially decreased	20–30%	did not affect	~ 30%	decrease of MCT4 mRNA ([1]; 1 mM 14 days, P<.001): 20–30%; increase of TEER (resistance) ([7]; vs untreated cells): 7%; decrease of all HT phase II conjugates in apical compartment ([10]; 1 mM 14 days, vs untreated): 13–40%; effect on HT-3′-glu 1 in basolateral side [10, 12]: substantially decreased; effect on HT-3′-glu 2 in basolateral side [10, 12]: substantially decreased
COc1ccc(C2CC(=O)c3c(O)cc(O)cc3O2)cc1OS(=O)(=O)O (stereo not shown) [HT-3′-sul, hesperetin-3′-O-sulfate]																				rate of appearance of HT conjugate in apical compartment [10, 13]: 2.8 ± 0.1 pmol/min; rate of appearance of HT conjugate in basal compartment [10, 13]: 2.53 ± 0.06 pmol/min
CC(=O)[O-].[Na+] [acetate, Na-acetate]								unaffected	lower		20%			~ 20%				did not affect	~ 25%	increase of MCT1 mRNA ([5]; n=4, P≤.02): ~ 20%; effect on FA transport and metabolism ([6]; vs untreated): no effect; decrease of MCT1 protein ([9]; n=3, P<.005): ~ 30%

— paper PMC5756543 (The Journal of Nutritional Biochemistry, 2017)
